Measurements reported in ChEMBL document CHEMBL1157936, “Synthesis of 7-benzyl-5-(piperidin-1-yl)-6,7,8,9-tetrahydro-3H-pyrazolo[3,4-c][2,7]naphthyridin-1-ylamine and its analogs as bombesin receptor subtype-3 agonists” (Bioorg Med Chem Lett, 2010).
pEC50: −log10 of the molar value.

Tests used:
[1] = molecular target: T1, Bombesin receptor subtype-3 (Homo sapiens) (UniProt P32247); assay: Agonist activity at human BRS3 expressed in HEK293AEQ cells after 10 mins by aequorin bioluminescence assay relative to dY-peptide; type: functional, cell-based
T1 sequence (whole entry): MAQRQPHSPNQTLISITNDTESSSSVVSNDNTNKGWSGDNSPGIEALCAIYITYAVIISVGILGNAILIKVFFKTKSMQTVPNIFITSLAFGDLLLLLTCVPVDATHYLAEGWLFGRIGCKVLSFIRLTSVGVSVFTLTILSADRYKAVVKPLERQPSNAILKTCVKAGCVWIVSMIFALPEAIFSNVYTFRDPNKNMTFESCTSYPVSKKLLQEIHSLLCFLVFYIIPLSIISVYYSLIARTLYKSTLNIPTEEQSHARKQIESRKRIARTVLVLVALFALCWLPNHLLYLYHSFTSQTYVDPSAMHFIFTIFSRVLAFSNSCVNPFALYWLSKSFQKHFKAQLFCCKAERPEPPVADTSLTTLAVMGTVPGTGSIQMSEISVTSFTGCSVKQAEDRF

[2] = Drug level in rat brain at 1 mg/kg, iv after 0.25 hrs; type: ADME, organism-based; set-up: dose 1 mg/kg, route intravenous; conditions: read-out: Drug uptake
In short: (§1)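 Rats received a single 1 mg/kg IV dose. Total drug concentration in brain and the brain/plasma ratio were measured at 0.25, 1 and 2 h post-dose.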

[3] = molecular target: T2, Bombesin receptor subtype-3 (Rattus norvegicus) (UniProt Q8K418); assay: Agonist activity at rat BRS3 expressed in HEK293AEQ cells after 10 mins by aequorin bioluminescence assay relative to dY-peptide; type: functional, cell-based; set-up: concentration or dose not given beside the values
T2 sequence (whole entry): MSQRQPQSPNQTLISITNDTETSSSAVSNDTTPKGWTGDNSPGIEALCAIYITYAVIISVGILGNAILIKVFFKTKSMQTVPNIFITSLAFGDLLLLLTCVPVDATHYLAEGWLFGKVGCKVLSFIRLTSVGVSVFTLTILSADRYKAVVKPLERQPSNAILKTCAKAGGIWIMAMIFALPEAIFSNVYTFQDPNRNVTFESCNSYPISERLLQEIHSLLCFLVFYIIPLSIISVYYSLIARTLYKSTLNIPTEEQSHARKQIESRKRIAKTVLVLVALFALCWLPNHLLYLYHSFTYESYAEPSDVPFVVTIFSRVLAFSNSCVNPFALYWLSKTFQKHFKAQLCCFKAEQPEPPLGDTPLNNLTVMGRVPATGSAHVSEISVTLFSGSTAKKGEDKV

[4] = Drug level in rat brain at 1 mg/kg, iv after 2 hrs; type: ADME, organism-based; set-up: dose 1 mg/kg, route intravenous; conditions: read-out: Drug uptake; in short: as §1
[5] = molecular target: T3, Bombesin receptor subtype-3 (Homo sapiens, UniProt P32247); assay: Agonist activity at human BRS3 expressed in HEK293AEQ cells after 10 mins by aequorin bioluminescence assay; type: functional, cell-based
T3 sequence (P32247 whole entry): T1 sequence (whole entry)

[6] = Ratio of drug level in brain to plasma in rat at 1 mg/kg, iv after 2 hrs; type: ADME, organism-based; set-up: dose 1 mg/kg, route intravenous; conditions: brain and plasma, read-out: BPR; in short: as §1
Rattus norvegicus [7] = assay: Antiobesity activity in deit-induced obese rat model assessed as suppression of acute food intake at 0.3 mg/kg, iv relative to control; type: functional
In short: (§2)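 Acute food intake was measured and expressed as percent suppression versus vehicle-treated rats. Melanotan-II served as the positive control.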

[8] = Clearance in rat; type: ADME, organism-based; conditions: in vivo
[9] = Bioavailability in rat; type: ADME, organism-based; conditions: in vivo
Rattus norvegicus [10] = assay: Antiobesity activity in deit-induced obese rat model assessed as suppression of acute food intake at 10 mg/kg, iv relative to control; type: functional; in short: as §2
[11] = Drug level in rat brain at 1 mg/kg, iv after 1 hr; type: ADME, organism-based; set-up: dose 1 mg/kg, route intravenous; conditions: read-out: Drug uptake; in short: as §1
[12] = molecular target: T4, Bombesin receptor subtype-3 (Rattus norvegicus, UniProt Q8K418); assay: Agonist activity at rat BRS3 expressed in HEK293AEQ cells after 10 mins by aequorin bioluminescence assay; type: functional, cell-based
T4 sequence (Q8K418 whole entry): T2 sequence (whole entry)

[13] = Half life in rat; type: ADME, organism-based; conditions: in vivo
[14] = Ratio of drug level in brain to plasma in rat at 1 mg/kg, iv after 1 hr; type: ADME, organism-based; set-up: dose 1 mg/kg, route intravenous; conditions: brain and plasma, read-out: BPR; in short: as §1
[15] = Ratio of drug level in brain to plasma in rat at 1 mg/kg, iv after 0.25 hr; type: ADME, organism-based; set-up: dose 1 mg/kg, route intravenous; conditions: brain and plasma, read-out: BPR; in short: as §1

Compound	Activity [1] [%]	Activity [3] [%]	pEC50 [5]	pEC50 [12]	other results
Nc1n[nH]c2nc(N3CCCCC3)c3c(c12)CCN(Cc1ccccc1)C3	60	105	5.34	6.42	concentration at 0.25 h [2]: 1210 nM; concentration at 2 h [4]: 140 nM; Kp at 2 h [6]: 3.4; Activity (Rattus norvegicus [7]): 43.6%; clearance [8]: 45 mL/min/kg; bioavailability [9]: 5.7%; Activity (Rattus norvegicus [10]): 31.6%; concentration at 1 h [11]: 390 nM; half-life [13]: 43.8 min; Kp at 1 h [14]: 3.2; Kp at 0.25 h [15]: 4.4
CC(C)Nc1nc2[nH]nc(N)c2c2c1CN(Cc1ccccc1)CC2	1.8	55	5.00	5.12	
Nc1n[nH]c2nc(N3CCCC3)c3c(c12)CCN(Cc1ccccc1)C3	12	99	5.00	6.02	
CCNc1n[nH]c2nc(N3CCCCC3)c3c(c12)CCN(Cc1ccccc1)C3	53	105	5.00	6.33	
Nc1n[nH]c2nc(N3CCCCC3)c3c(c12)CCN(CC1CCCCC1)C3	12	49	5.00	5.00	
CC1CCN(c2nc3[nH]nc(N)c3c3c2CN(Cc2ccccc2)CC3)CC1	6.8	96	5.00	6.07	
Nc1n[nH]c2nc(N3CCCCC3)c3c(c12)CCN(Cc1cccc(C(F)(F)F)c1)C3	0.3	38	5.00	5.00	
CC(C)(C)C(=O)Nc1n[nH]c2nc(N3CCCCC3)c3c(c12)CCN(Cc1ccccc1)C3	37	105	5.81	7.20	
Nc1n[nH]c2nc(N3CCCCC3)c3c(c12)CCN(Cc1ccccc1Cl)C3	67	121	5.25	6.47	
Nc1n[nH]c2nc(N3CCCCCC3)c3c(c12)CCN(Cc1ccccc1)C3	9	100	5.00	5.84	
Nc1n[nH]c2nc(NC3CCCCC3)c3c(c12)CCN(Cc1ccccc1)C3	1	50	5.00	5.00	
CC(C)(C)CC(=O)Nc1n[nH]c2nc(N3CCCCC3)c3c(c12)CCN(Cc1ccccc1)C3	52	93	5.91	6.36	
CN(C)c1nc2[nH]nc(N)c2c2c1CN(Cc1ccccc1)CC2	0.9	59	5.00	5.05	
CC(=O)Nc1n[nH]c2nc(N3CCCCC3)c3c(c12)CCN(Cc1ccccc1)C3	31	94	5.50	6.89	
CCC(C)(C)C(=O)Nc1n[nH]c2nc(N3CCCCC3)c3c(c12)CCN(Cc1ccccc1)C3	78	96	6.27	6.67	
CC(C)C(=O)Nc1n[nH]c2nc(N3CCCCC3)c3c(c12)CCN(Cc1ccccc1)C3	37	102	5.32	7.00	
Nc1n[nH]c2nc(N3CCCCCCC3)c3c(c12)CCN(Cc1ccccc1)C3	3.7	51	5.00	5.00	
CN1CCN(c2nc3[nH]nc(N)c3c3c2CN(Cc2ccccc2)CC3)CC1	0.2	21	5.00	5.00	

Compound	Activity [1] [%]	Activity [3] [%]	pEC50 [5]	pEC50 [12]	other results
Nc1n[nH]c2nc(N3CCOCC3)c3c(c12)CCN(Cc1ccccc1)C3	1.3	82	5.00	5.45	
CCC(=O)Nc1n[nH]c2nc(N3CCCCC3)c3c(c12)CCN(Cc1ccccc1)C3	19	103	5.46	6.91	
Nc1n[nH]c2nc(N3CCCCC3)c3c(c12)CCN(CCc1ccccc1)C3	3.3	51	5.00	5.10	
Nc1n[nH]c2nc(N3CCNCC3)c3c(c12)CCN(Cc1ccccc1)C3	0.1	31	5.00	5.00	
Nc1n[nH]c2nc(N3CCCCC3)c3c(c12)CCN(Cc1ccc(F)cc1)C3	1.7	64	5.00	5.41	
O=C(Nc1n[nH]c2nc(N3CCCCC3)c3c(c12)CCN(Cc1ccccc1)C3)C1CCCC1	61	99	6.15	6.38	
CC(C)(C)CNc1n[nH]c2nc(N3CCCCC3)c3c(c12)CCN(Cc1ccccc1)C3	29	94	5.38	6.17	
Nc1n[nH]c2nc(Nc3ccccc3)c3c(c12)CCN(Cc1ccccc1)C3	1.5	60	5.00	5.00	
CC(C)CN1CCc2c(c(N3CCCCC3)nc3[nH]nc(N)c23)C1	10	61	5.00	5.00	
CC(=O)n1nc(N)c2c3c(c(N4CCCCC4)nc21)CN(Cc1ccccc1)CC3	20	108	5.00	6.12	
Nc1n[nH]c2nc(N3CCCCC3)c3c(c12)CCN(Cc1ccc2c(c1)OCO2)C3	1.6	94	5.00	6.40	
Cn1nc(N)c2c3c(c(N4CCCCC4)nc21)CN(Cc1ccccc1)CC3	7.6	73	5.00	5.22	
Nc1n[nH]c2nc(N3CCCCC3)c3c(c12)CCN(Cc1ccccn1)C3	46	94	5.17	6.46	
CC(C)(C)CN1CCc2c(c(N3CCCCC3)nc3[nH]nc(N)c23)C1	22	91	5.00	5.98	
Nc1n[nH]c2nc(N3CCC(F)CC3)c3c(c12)CCN(Cc1ccccc1)C3	10	96	5.00	6.32	
COc1ccc(CN2CCc3c(c(N4CCCCC4)nc4[nH]nc(N)c34)C2)cc1	0.55	8	5.00	5.00	
Nc1n[nH]c2nc(N3CCCCC3)c3c(c12)CCN(C(=O)c1ccc(F)cc1)C3			< 5.00	< 5.00	
Nc1n[nH]c2nc(N3CCCCC3)c3c(c12)CCNC3	0.3	15	< 5.00	< 5.00	
